Consider 40 compounds from PubChem BioAssay.

Active and inactive are the calls of the source.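 The calls were made as follows: active = current rise at least 3 SD above the untreated control mean in each of two repeat wells; inactive = the rest.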

Potassium voltage-gated channel subfamily KQT member 1 (Homo sapiens), sequence (P51787 whole entry, looked up): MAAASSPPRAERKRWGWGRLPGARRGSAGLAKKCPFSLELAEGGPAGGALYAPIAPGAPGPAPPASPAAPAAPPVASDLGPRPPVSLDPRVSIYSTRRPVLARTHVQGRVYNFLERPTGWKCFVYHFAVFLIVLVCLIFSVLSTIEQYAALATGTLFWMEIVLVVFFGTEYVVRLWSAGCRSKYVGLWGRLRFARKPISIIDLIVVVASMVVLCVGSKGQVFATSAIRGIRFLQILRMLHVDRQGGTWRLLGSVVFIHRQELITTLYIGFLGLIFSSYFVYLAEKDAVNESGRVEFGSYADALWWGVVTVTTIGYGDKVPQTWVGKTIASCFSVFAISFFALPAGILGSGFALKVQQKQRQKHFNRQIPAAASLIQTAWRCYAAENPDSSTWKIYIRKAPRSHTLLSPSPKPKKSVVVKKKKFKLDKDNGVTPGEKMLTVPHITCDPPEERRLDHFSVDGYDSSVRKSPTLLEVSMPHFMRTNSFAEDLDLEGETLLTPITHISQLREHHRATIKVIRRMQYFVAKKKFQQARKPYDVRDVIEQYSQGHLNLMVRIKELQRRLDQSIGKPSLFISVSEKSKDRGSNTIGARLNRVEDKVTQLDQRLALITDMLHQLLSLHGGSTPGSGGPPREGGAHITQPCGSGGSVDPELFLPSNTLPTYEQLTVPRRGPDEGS

This assay has as its target Potassium voltage-gated channel subfamily KQT member 1 (Homo sapiens) (UniProt P51787). In words: KCNQ1 activators by electrophysiology – IonWorks patch clamp, KCNQ1-CHO cells, orthogonal assay for KCNQ1 potentiator project, confirmation (AID 493184).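 As to current potentiation: percent change of the same well's current before compound addition so 0% = no change.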 The following applies: automated patch clamp current, at 10 µM; stronger effect = higher value. Put shortly: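 Material: KCNQ1-expressing CHO cells; doses: 10 µM final, single point; probe or stimulus: voltage step from -90 mV holding to +40 mV, 2,000 ms; signal: automated voltage clamp, amphotericin B perforated patch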
For `C=CCSc1nc2sc3c(c2c(=O)n1CC)CCc1ccccc1-3`, the outcome was inactive.
Still for that read-out and setting: in the case of `CCOC(=O)c1c(NC(=S)NCCc2ccccc2)sc2c1CC(C(C)C)OC2` (stereo not given) it was “inactive”.
On the same count and under the same terms, in the case of `O=C(C1CCCCC1)N(CCN1CCCC1)c1nc2ccccc2s1` it was “inactive”; in that of `CCN(CC)CC(=O)Nc1ccc2c(c1)Nc1ccccc1CC2`, “inactive”; in that of `COc1ccc2nc(N=Nc3ccc(O)c4ccccc34)sc2c1`, “inactive”.
On the same count and under the same terms, then `Cc1ccccc1-c1nc(-c2ccccn2)no1`, with “inactive”; and `O=C(NNc1nc2c(F)cccc2s1)c1cc(=O)c2ccccc2o1`, with “inactive”.
`Cc1ccc(C(=O)CC(=O)c2cc(Cl)ccc2O)cc1`: the result was inactive.
The same measure, in the same setting: then `O=C(NC(=S)N1CCc2ccccc21)c1ccccc1`, with “inactive”; and `COc1ccc(CCNC(=O)c2ccc(N(C)S(=O)(=O)c3ccc(C)cc3)cc2)cc1OC`, with “inactive”; and `Oc1c(Cl)cc(Cl)cc1C=Nc1ccc2c(c1)OCCO2`, with “inactive”.
Same read-out and setting: then `O=C(CC(=O)c1ccccc1O)c1cccc(F)c1`, with “inactive”.
On the same count and under the same terms, in the case of `ON/C=N/C(=S)Nc1ncc(C(F)(F)F)cc1Cl` it was “inactive”.
As to `Cc1cc(C(=O)N/N=C/c2cccs2)no1`, the result was inactive.
On to `COc1ccc(NC(=O)CCCSc2nc(-c3ccco3)cc(C(F)(F)F)n2)cc1OC`, for which the outcome was inactive.
Same read-out and setting: in the case of `CN1C(=O)/C(=N\OC(=O)c2cccc3ccccc23)c2ccccc21` it was “inactive”; in that of `COc1ccc(CN(C)C(=O)c2ccc3ccccc3n2)cc1F`, “inactive”; in that of `CCOc1ccc2[nH]c(=O)c(CN(CCN3CCCC3)C(=S)Nc3ccccc3OCC)cc2c1`, “inactive”.
On the same count and under the same terms, in the case of `COCCn1c(SCC(=O)NCc2ccc3c(c2)OCO3)nnc1C(C)C` it was “inactive”; in that of `CCOC(=O)Cn1c(=N)n(CCOc2ccc(Br)cc2)c2ccccc21`, “inactive”.
On to `O=C(NN=C1c2ccccc2-c2ccccc21)c1cccc(Br)c1`, for which the result was inactive.
Regarding `O=C(NNc1nc2c(F)cc(F)cc2s1)c1ccccc1`, the result was inactive.
On the same count and under the same terms, then `COc1ccccc1OCCSc1nc2ccccc2n1CCC(=O)O`, with “inactive”; and `CC(=O)SCC(=O)N=c1sc2cc(F)ccc2n1C`, with “inactive”.
In the case of `O=C(Nc1nnc(-c2ccc3c(c2)CCCC3)o1)c1ccccc1Cl`, the outcome was inactive.
As for `COc1ccc(/C=C2\SC(=S)N(NS(=O)(=O)c3ccc(C)cc3)C2=O)c(OC)c1`, the current potentiation is 20.6% (active).
As to `CC(=O)OCC(=O)[C@@]1(OC(C)=O)[C@@H](C)C[C@H]2[C@@H]3C[C@H](F)C4=CC(=O)C=C[C@]4(C)[C@@]3(F)[C@@H](O)C[C@@]21C`, the outcome was inactive.
Same read-out and setting: then `O=C(NC(=S)Nc1ccccc1Br)c1ccco1`, with “inactive”; and `CCCCCc1ccc(C(=O)CCCC)c(=S)[nH]1`, with “inactive”.
On the same count and under the same terms, in the case of `CC(C)NC(=O)/C(=C/c1cn(-c2ccccc2)nc1-c1cccc([N+](=O)[O-])c1)NC(=O)c1ccccc1` it was “inactive”.
On the same count and under the same terms, then `C=CCN(CC=C)C(=S)NC(=O)c1ccc(OC)cc1`, with “inactive”.
On to `Cc1ccc(N2C(=O)N3[C@H](c4ccc(F)cc4)[C@@H]4C(=O)N(C5CCCCC5)C(=O)[C@@H]4[C@]3(Cc3ccccc3)C2=O)cc1`, for which the outcome was inactive.
Same read-out and setting: then `NC(=O)CSc1nnc(-c2ccccc2Br)n1-c1cccc(C(F)(F)F)c1`, with “inactive”; and `COc1ccc2nc(/N=C/c3c(C)[nH]n(-c4ccc(C)cc4C)c3=O)sc2c1`, with “inactive”.
For the compound `CN(C)CC1CCCCC1OC(=O)/C=C/c1ccc(Cl)cc1Cl` (stereo not given), the result was inactive.
Same read-out and setting: then `CC1(N2CCCCC2)CC2(O)C(=[N+]1[O-])CCC/C2=N\O` (stereo not given), with “inactive”.
The same measure, in the same setting: in the case of `C=CCn1c(O)c(N=NC(=S)Nc2ccccc2C)c2cc(S(=O)(=O)N3CCOCC3)ccc21` it was “inactive”; in that of `CC(=O)c1c(C)[nH]c(C(=O)Nc2cccc(C(F)(F)F)c2)c1C`, “inactive”.
The same measure, in the same setting: then `OCCN1CCN(C2CCC(c3ccc(F)cc3)c3ccc(F)cc32)CC1` (stereo not given), with “inactive”; and `CCc1nccn1S(=O)(=O)c1ccc2ccc(C)cc2c1`, with “inactive”.
